Hits are enriched below; roughly 2.1% of the tested compounds scored in any of these assays.
MsrA act: bovine methionine sulfoxide reductase A activation. hit rate 0.3% among 360,000. activation, % at 10.6 µM. purified bovine MsrA, absorbance read-out; in the data active means activation above about 7.5%
IMP-1 inhibitor: blocks Pseudomonas aeruginosa IMP-1 metallo-beta-lactamase. purified IMP-1, nitrocefin hydrolysis, epi-absorbance fluorescence. hit rate 0.45% among 290,000. inhibition, % at 5.6 µM;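 active means inhibition above the mean plus 3 SD of all compounds in the same screening run, cut at about 4.5% in these data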
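Test system: recombinant IMP-1 enzyme, purified / Medium: HEPES buffer pH 7.1 with ZnSO4 and Brij 35 / Doses: single dose, 5.6 µM / Times: 25 °C, 15 min preincubation, 25 min reaction / Detection: Epi-absorbance via hydrolysed-nitrocefin quenching of white-plate fluorescence, 480/530 nm, EDTA stop / Evaluation: percent inhibition from optical density relative to buffer-blank wells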
PKA-R2B activ: activators of human PKA-R2B complex | P22694+P31323 | PKA-R2B holoenzyme dissociation, Cy5-IP20 fluorescence polarization; R2B truncated from residue 108, S112A mutant; 0% DMSO only, 100% 113 µM cGMP | activation, % at 11.4 µM | hit rate 0.079% among 340,000 | AID 504700;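 active means activation above a cutoff set at the mean over all compounds plus 3 SD, cut at about 18% in these data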;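 further: higher means more holoenzyme dissociation and a rise in polarization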
Target sequence (P31323 whole entry, looked up, other chains not shown, the tested form may be a part): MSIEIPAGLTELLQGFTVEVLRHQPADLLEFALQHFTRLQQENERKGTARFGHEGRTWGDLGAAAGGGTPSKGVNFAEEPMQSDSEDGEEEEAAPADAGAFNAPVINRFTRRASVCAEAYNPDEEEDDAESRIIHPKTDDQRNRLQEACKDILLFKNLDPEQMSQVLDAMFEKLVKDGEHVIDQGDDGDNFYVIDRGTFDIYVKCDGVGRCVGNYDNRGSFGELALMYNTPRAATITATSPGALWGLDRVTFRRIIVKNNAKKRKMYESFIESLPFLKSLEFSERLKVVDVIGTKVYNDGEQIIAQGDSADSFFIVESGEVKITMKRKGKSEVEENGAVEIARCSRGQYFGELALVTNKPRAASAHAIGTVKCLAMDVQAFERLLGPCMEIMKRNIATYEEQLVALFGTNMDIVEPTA
MsrA inhibitor: inhibits bovine methionine sulfoxide reductase A. purified bovine MsrA, absorbance read-out. inhibition, % at 15.5 µM. hit rate 0.75% among 360,000; in the data active means inhibition above about 4.5%
VIM-2 inh: inhibitors of Pseudomonas aeruginosa VIM-2 metallo-beta-lactamase | inhibition, % at 5.6 µM | purified VIM-2, nitrocefin hydrolysis, epi-absorbance fluorescence | hit rate 0.89% among 290,000;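 active means inhibition above the mean of all tested compounds plus 3 SD, cutoff set per screening run, cut at about 7.5% in these data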;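 further: red hydrolysis product quenches plate fluorescence so inhibitors raise well fluorescence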
PKA-R1A act: PKA-R1A complex activation; hit rate 0.083% among 340,000; activation, % at 11.4 µM; PKA-R1A dissociation, Cy5-IP20 fluorescence polarization; scaled: DMSO 0%, 113 µM cGMP 100%; P00514+P68181;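 active means percent activation above the mean of all tested compounds plus 3 SD, cut at about 19% in these data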;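 further: higher means more PKAc released from R1A so a rise in polarization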
Large screens that a line does not name were inactive.

COC(=O)C1=C(c2ccc(OC(F)(F)F)cc2)C[C@@H]2CC[C@H]1N2C(=O)NCCOc1ccc(OC)cc1	MsrA inhibitor 10.0 (no result: IMP-1 inhibitor, VIM-2 inh)
COc1ccccc1C1CC2CCC(C1OC(C)=O)N2Cc1ccccc1 (stereo not drawn)	none
COC(=O)C(C)Oc1cc(C)cc2oc(=O)c3c(c12)CCC3 (stereo not drawn)	VIM-2 inh 11
CCCOc1ccccc1C1SCC(=O)Nc2c1c(=O)[nH]n2C(C)CCC (stereo not drawn)	VIM-2 inh 8.7
O=C(O)C1C2CCC(O2)C1C(=O)Nc1cccc(Br)c1 (stereo not drawn)	none
CC(C)N1C(=O)/C(=C/C=C/c2ccco2)C(=O)N(Cc2ccco2)C1=O	none
Cc1ccc(NC(=O)CN2C(=O)CN=C(c3ccccc3)c3cc(Cl)ccc32)cc1	none
Cc1cc(O)c2c(c1)C(=O)C13C(=C2O)C(=O)[C@H]2[C@@H](O)[C@@H]1[C@H]1[C@H](O)[C@@H]3C(=O)C3=C(O)c4c(O)cc(C)cc4C(=O)C312 (stereo partly drawn)	PKA-R2B activ 37 (no result: IMP-1 inhibitor, MsrA inhibitor, VIM-2 inh)
COc1ccc(-n2c(O)c(/C=C/C=Nc3ccccc3)c(=O)[nH]c2=O)cc1	IMP-1 inhibitor 9.4
COC(=O)C1=C(c2cc3ccccc3s2)C[C@@H]2CC[C@H]1N2C(=O)NCCS(C)=O (stereo partly drawn)	none (no result: IMP-1 inhibitor, VIM-2 inh)
c1ccc2c(c1)[IH]c1ccccc1-2	MsrA inhibitor 85 (no result: IMP-1 inhibitor, VIM-2 inh)
CC(C)c1ccc(-n2c(O)c(C=NCCN3CCNCC3)c(=O)[nH]c2=S)cc1	none
CCN(CC)C(=O)c1ccc(NC(=O)c2cn(-c3ccccc3)nc2-c2ccc(OC)cc2)cc1	none
O=C(Nc1ccc(Cl)cc1)Nc1nccs1	none
Cc1c(C=O)c2ccccc2n1Cc1ccccc1F	none
CCN(CC)C(=O)c1ccc(NC(=O)COc2ccc(-c3nn(C)c(=O)c4ccccc34)cc2)cc1	VIM-2 inh 9.0
CCOCCN1CCN(c2nnc3n2-c2ccc(Cl)cc2C(c2ccccc2Cl)=NC3)CC1	none
CCn1nc(-c2cccs2)nc2c(=O)n(C)c(=O)nc1-2	MsrA act 59 (no result: IMP-1 inhibitor, MsrA inhibitor, VIM-2 inh)
CCOc1ccc(-n2c(-c3cccs3)nc3ccccc3c2=O)cc1	none
C/C1=C\[C@@H](C)C/C=C/[C@H]2[C@@H]3O[C@]3(C)[C@@H](C)[C@H]3[C@H](Cc4c[nH]c5ccccc45)NC(=O)[C@]32C(=O)/C=C/C(=O)[C@@H]1O	MsrA act 8.1 (no result: MsrA inhibitor)
COC(=O)C1C(c2ccc(F)cc2)CC2CCC1N2C (stereo not drawn)	none (no result: MsrA act, IMP-1 inhibitor, PKA-R2B activ, VIM-2 inh, PKA-R1A act)
CCn1c(O)c(C(=O)CC2NCCc3ccccc32)c(=O)n(CC)c1=S (stereo not drawn)	IMP-1 inhibitor 9.6 (no result: MsrA inhibitor)
CC1CN(C(=O)CCC(=O)N2CCC3(CC2)OCCO3)c2cc(Cl)ccc2O1 (stereo not drawn)	none
COc1ccc(Cn2c(O)c(/C=N/NC(=O)c3ccncc3)c(=O)[nH]c2=O)cc1	none
OC1CN2CCCC(O)C2C1O (stereo not drawn)	none (no result: MsrA act, IMP-1 inhibitor, PKA-R2B activ, VIM-2 inh, PKA-R1A act)
O=C(N/N=C/c1c(O)n(Cc2ccccc2)c(=O)[nH]c1=O)c1ccccc1O	MsrA inhibitor 4.6
COC(=O)C(C)Oc1cc(C)cc2oc(=O)c3c(c12)CCCC3 (stereo not drawn)	VIM-2 inh 9.9
C[CH2][Hg][S]c1ccccc1C(=O)O	none (no result: IMP-1 inhibitor, VIM-2 inh)
CN(C)c1ccc(NC(=O)CN2C(=O)CN=C(c3ccccc3)c3cc(Cl)ccc32)cc1	IMP-1 inhibitor 4.5
COCCCN1CCN(c2nnc3n2-c2sc(Br)cc2C(c2ccccc2Cl)=NC3)CC1	IMP-1 inhibitor 8.3
O=C(NCCN1CCOCC1)c1ccc(Cl)nc1	none
O=C(CCNC(=O)N1C[C@H]2C[C@@H](C1)c1cccc(=O)n1C2)Nc1cccc(Cl)c1	none
CCn1c(O)c(C=Nc2ccc(N3CCOCC3)cc2)c(=O)n(CC)c1=S	none
COc1ccc(Cn2c(O)c(/C=N/NC(=O)c3ccccc3)c(=O)[nH]c2=O)cc1	MsrA inhibitor 4.5
NC(=S)c1cn(C2OC(CO)C(O)C2O)c2ncnc(N)c12 (stereo not drawn)	IMP-1 inhibitor 12
Cc1cc(C=C2C(=O)N(C)C(=S)N(C)C2=O)c(C)n1-c1ccncc1	IMP-1 inhibitor 18 (no result: PKA-R2B activ, PKA-R1A act)
CCOC(=O)C(C)Oc1cc(C)cc2oc(=O)c3c(c12)CCCC3 (stereo not drawn)	none
O=C(c1ccc(F)c([N+](=O)[O-])c1)N1CC2CC(C1)c1cccc(=O)n1C2 (stereo not drawn)	none
Cc1cc(OCC(=O)NCC(O)c2ccccc2)c2c3c(c(=O)oc2c1)CCCC3 (stereo not drawn)	none
COc1ccc2c3c([nH]c2c1)C(C)=NCC3	MsrA act 11
O=[N+]([O-])c1ccc(NCCCN2CCOCC2)nc1	MsrA inhibitor 4.6
O=[As](O)(O)c1ccc(N=Nc2ccc(O)cc2)cc1	IMP-1 inhibitor 5.1
CCC1(Cc2ccccc2)C(=O)NC(=S)N(C)C1=O (stereo not drawn)	none (no result: IMP-1 inhibitor, VIM-2 inh)
CCC1(CC)C(=N)N(C)C(=O)NC1=O	none
CCOC(=O)c1c(C=O)c2ccccc2n1Cc1ccccc1F	MsrA inhibitor 4.6
CCN1C(=O)C(=C/C=C/c2ccco2)C(=O)N(CC)C1=S	IMP-1 inhibitor 5.8
O=C(NC1CCCCC1)N1C[C@H]2C[C@@H](C1)c1cccc(=O)n1C2	none
N#Cc1c(N2CCNCC2)nc(-c2ccco2)c2c1CCCC2	VIM-2 inh 8.9
CCN(CC)CCCNC(=O)c1c(O)c2ccccc2n(Cc2ccccc2)c1=O	VIM-2 inh 12
CCN1/C(=C\C=C\C2=[N+](CC)c3ccccc3C2(C)C)C(C)(C)c2ccccc21	IMP-1 inhibitor 5.5 (no result: MsrA inhibitor)
CCOc1cc(C=O)ccc1O	MsrA inhibitor 4.6 (no result: IMP-1 inhibitor, VIM-2 inh)
CC(=O)C1C2c3ccccc3OC1(C)N=c1s/c(=C/c3cnn(C)c3)c(=O)n12 (stereo not drawn)	MsrA inhibitor 8.1
CCOc1cccc(CNCCc2c(C)[nH]c3ccc(OC(F)(F)F)cc23)c1O	none
Cc1ccnc(-n2c(C)cc(C=C3C(=O)N(C)C(=S)N(C)C3=O)c2C)c1	none
O=C1NC(=S)N(Cc2ccco2)C(=O)/C1=C\c1cccs1	IMP-1 inhibitor 5.1 (no result: MsrA act, PKA-R2B activ, MsrA inhibitor, PKA-R1A act)
Cc1cc(OCC(=O)N[C@@H](Cc2ccccc2)C(=O)O)c2c3c(c(=O)oc2c1)CCCC3	VIM-2 inh 11
Cc1cc(OCc2nn[nH]n2)c2c3c(c(=O)oc2c1)CCC3	VIM-2 inh 12
COc1ccc2nc(-c3ccc(CN4CCC(n5nnc6ccccc65)CC4)cc3)c(-c3ccccc3)nc2c1	none (no result: MsrA act, IMP-1 inhibitor, PKA-R2B activ, VIM-2 inh, PKA-R1A act)
Cc1ccc(-n2c(O)c(C=NCCN3CCNCC3)c(=O)[nH]c2=S)cc1	MsrA inhibitor 4.6
COP(=O)(OC)OC=C(Cl)Cl	none (no result: MsrA act, IMP-1 inhibitor, PKA-R2B activ, VIM-2 inh, PKA-R1A act)
CN=C(SCC(=O)c1cccc(Cl)c1)c1c(O)n(C)c(=O)n(C)c1=O	none

Screening results deposited in PubChem by The Scripps Research Institute Molecular Screening Center.
